# Shown are actives, neighbours in structure and some others; about 2.1% of the full set was active somewhere.
# Arbovirus inh: blocks arbovirus infection; AID 1251; inhibition, % at 10 µM; arbovirus infection cell-based antiviral screen; actives 0.37% (n = 200,000); in the data active = inhibition above about 30%
# INS promoter inh: TRM-6 insulin promoter activity inhibition; TRM-6 cells, insulin promoter-eGFP reporter, imaging; reporter expression induced with tamoxifen; inhibition, % at 2 µM; actives 0.9% (n = 130,000); AID 1273;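 active = inhibition above the mean plus 3 SD, with well images judged a real hit on visual review, cut at about 60% in these data, passing the limit was not always enough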
# PKD1 inh: PKD1 (human) kinase inhibition | Q15139 | PKD1 kinase fluorescence polarization assay | inhibition, % (concentration not given with the values) | actives 0.056% (n = 200,000) | AID 797; in the data active = inhibition above about 50%
# Target sequence (Q15139 whole entry, looked up): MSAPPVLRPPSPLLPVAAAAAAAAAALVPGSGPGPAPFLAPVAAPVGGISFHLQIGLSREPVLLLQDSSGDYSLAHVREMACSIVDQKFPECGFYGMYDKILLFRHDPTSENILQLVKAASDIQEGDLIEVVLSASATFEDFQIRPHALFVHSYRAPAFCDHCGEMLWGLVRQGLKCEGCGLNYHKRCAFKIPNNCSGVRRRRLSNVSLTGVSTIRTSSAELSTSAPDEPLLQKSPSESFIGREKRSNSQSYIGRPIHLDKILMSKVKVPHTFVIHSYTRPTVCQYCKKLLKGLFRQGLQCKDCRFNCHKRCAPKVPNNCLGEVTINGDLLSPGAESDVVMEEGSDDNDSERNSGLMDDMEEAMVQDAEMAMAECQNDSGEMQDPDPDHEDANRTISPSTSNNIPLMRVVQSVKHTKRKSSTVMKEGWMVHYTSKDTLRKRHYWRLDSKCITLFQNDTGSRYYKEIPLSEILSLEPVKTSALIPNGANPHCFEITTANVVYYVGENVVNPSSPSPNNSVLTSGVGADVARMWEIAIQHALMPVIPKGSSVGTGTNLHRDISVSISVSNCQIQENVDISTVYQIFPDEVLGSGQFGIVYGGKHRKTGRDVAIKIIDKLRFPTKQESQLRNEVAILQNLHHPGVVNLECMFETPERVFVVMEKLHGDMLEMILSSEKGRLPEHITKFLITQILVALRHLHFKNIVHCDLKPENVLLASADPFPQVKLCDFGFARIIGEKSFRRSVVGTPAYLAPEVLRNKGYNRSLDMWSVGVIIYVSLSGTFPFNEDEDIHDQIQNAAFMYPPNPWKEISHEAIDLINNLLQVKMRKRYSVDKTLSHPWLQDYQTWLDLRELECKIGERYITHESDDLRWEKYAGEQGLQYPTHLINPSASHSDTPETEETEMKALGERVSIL
# RBBP9 inh: blocks human serine hydrolase RBBP9. recombinant RBBP9, FP-Rh probe fluorescence polarization. inhibition, % at 7.94 µM. AID 1515. actives 0.2% (n = 220,000);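 active = inhibition above the campaign mean of all tested compounds plus 3 SD, cut at about 14% in these data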;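 also: plate controls were DMSO wells with RBBP9 for no effect and wells lacking RBBP9 protein for full effect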
#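 Material: RBBP9 protein. Amount: RBBP9 at 2.5 µM in dispensed solution, before mixing. Schedule: 30 min then 45 min, 25 °C. Medium: Tris buffer pH 8.0, NaCl, Pluronic. Measured by: fluorescence polarization. Measure: percent inhibition from mP, scaled between DMSO and no-protein wells. Replication: one well per compound.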
# Autophagy HCS: autophagy modulation, high-content screen; MEF GFP-LC3 puncta imaging; test concentration mostly 10 µM; calls only at 10 µM (by protocol); actives 0.98% (n = 190,000); AID 463193;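 active = percentage of spot-positive cells more than 3 SD above its plate mean, without a fluorescence outlier flag or 80% toxicity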;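 also: spot-positive cell cutoff set from DMSO-treated cells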
# Ins promoter up: MIN6 insulin promoter up-regulation; MIN6 insulin promoter-GFP reporter, high-content imaging; active compounds read high; z-score at 5 µM; actives 0.3% (n = 190,000); AID 1625;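 active = z-score above 3 at 5 µM with at least 500 cells counted in the well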
# FP interf 140K: counter-screen for PKD inhibitors: fluorescence polarization interference. shares compounds with PKD1 inh. PKD1 FP assay interference counter-screen. inhibition, % at 10 µM. 85 tested, under 10 active. AID 1315; call rule not given here
# RBBP9 confirm: confirmation of human RBBP9 inhibitors. shares compounds with RBBP9 inh. recombinant RBBP9, FP-Rh probe fluorescence polarization. inhibition, % at 7.94 µM. actives 36% (n = 410);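 active = inhibition above the hit cutoff derived for the primary screen, cut at about 15% in these data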;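 also: 0% = RBBP9 with DMSO and 100% = wells lacking RBBP9 protein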
# The depositor's hits bear a star; i = inactive; ? = inconclusive; / = no result shown; + = active, no number.
SMILES,Arbovirus inh,INS promoter inh,PKD1 inh,RBBP9 inh,Autophagy HCS,Ins promoter up,FP interf 140K,others
Cn1cccc1/C=C1\CC(C(C)(C)C)C/C(=C\c2cccn2C)C1=O (stereo not given),-33,-14,-11,3,+,/,/,
CCn1c(C)nc2cc(C(=O)N/N=C/c3ccc(OC)cc3)ccc21,3,/,-3,0,i,-0.47,/,
CCN(CC)c1ccc2cc(C(=O)Nc3cccnc3N3CCOCC3)c(=O)oc2c1,/,/,/,/,/,0.44,/,
COc1cc([N+](=O)[O-])ccc1-c1ccc(/C=N/NC(=O)OC(C)(C)C)o1,/,/,/,-7,/,0.92,/,
Cn1ncc(Br)c1NC(=O)CSc1ccc(Cl)cc1,/,/,/,18*,/,/,/,RBBP9 confirm=3
Cc1cc(NC(=O)CN2CCC(n3nnc4cc(C(F)(F)F)ccc43)CC2)no1,4,/,7,-7,i,-0.51,/,
Cn1c(=O)c(NCCO)c2c3c(cccc31)C(=O)c1ccccc1-2,8,-68,144*,63*,i,/,100*,RBBP9 confirm=75*
N=c1c(-c2nc3ccccc3[nH]2)cc(C(=O)c2cccs2)nn1-c1ccc(Cl)cc1,/,34,-4,-7,+,/,/,
Nc1nc(NCc2ccccc2)nc(NCCO)c1[N+](=O)[O-],/,/,/,-2,/,-2,/,
O=[N+]([O-])c1ccc(Sc2cccc[n+]2[O-])c2nonc12,/,/,/,19*,/,?,/,RBBP9 confirm=50*
O=C(CN1CCN(c2ccccc2O)CC1)NC(=O)NC1CCCC1,4,33,2,3,i,-0.01,/,
Cn1c(=O)[nH]c(=O)c2c1nc(NC1CCCCC1)n2CC(=O)NC1CCCCC1,3,-16,101*,-8,+,-0.11,-24,
NC(=O)c1cc(S(=O)(=O)Nc2cccc(F)c2)co1,4,/,-12,-9,i,0.79,/,
CCn1cc([N+](=O)[O-])c(C(=O)N2N=C(c3ccc4ccccc4c3)CC2c2ccccc2O)n1 (stereo not given),-29,56,3,-34,i,/,/,
CCC(C)(C)n1nnnc1CN(Cc1cc2cc(OC)c(OC)cc2[nH]c1=O)C1CCCC1,-1,/,-6,-2,i,0.62,/,
Cc1c(N/N=C(\C#N)C(=O)c2ccc(Cl)cc2)c(=O)n(-c2ccccc2)n1C,-32,-73,62*,-8,i,/,15,
O=C(Nc1ccc(CN2CCOCC2)cc1)c1ccc(-c2cccc(Cl)c2)o1,-35,37,86*,-11,i,-0.63,-16,
COC(=O)c1cccc2c1-c1ccccc1/C2=N/O,4,3,70*,-7,i,0.89,-19,
Cc1ccccc1CC1S/C(=N/N=C/c2ccco2)NC1=O (stereo not given),/,/,/,1,/,/,/,
Cc1nn(-c2ccccc2)nc1C(=O)c1c(C)[nH]n(-c2ccccc2)c1=O,/,/,/,15*,/,/,/,RBBP9 confirm=1
CC(=O)Nc1ccc2c(c1)c1ccccc1n2C(C)=O,-4,-30,59*,-7,i,-0.15,-13,
COc1cc(NC(=O)CSc2nnc(Cn3nnc4ccccc43)n2C)cc(OC)c1,-3,-469,-5,-1,i,0.26,/,
CC1CCCCN1CC(=O)Nc1cc(S(=O)(=O)N2CCOCC2)ccc1N1CCCC1 (stereo not given),4,/,1,-7,i,0.28,/,
CCOC(=O)c1ccc(NC(=O)C2C3CCC(C3)C2C(=O)O)cc1 (stereo not given),1,23,-3,-2,i,/,/,
O=C1c2ccccc2-c2onc3ccc(NCc4ccco4)c1c23,-23,-335,60*,10,i,1.7,6,
SMILES,Arbovirus inh,INS promoter inh,PKD1 inh,RBBP9 inh,Autophagy HCS,Ins promoter up,FP interf 140K,others
O=C(Nc1ccsc1C(=O)NC1CC1)c1ccccc1,8,85*,50*,4,i,0.07,-10,
CCCN1C(=O)S/C(=C\c2ccc(N3CCOCC3)o2)C1=O,-9,/,-5,-4,i,/,/,
COc1ccc(C(=O)NC(C(=O)NCC(=O)Nc2c(C)cccc2C)C(C)C)cc1 (stereo not given),1,-30,-4,-14,i,-0.23,/,
Cc1c(C(=O)N/N=C/c2ccc(O)c(Br)c2)sc(N)c1C#N,-14,-6,76*,-6,i,-0.6,-17,
CCN1/C(=C/C(C)=O)Sc2ccc(OC)cc21,-9,/,78*,-8,i,2.8,-14,
Cc1nn(Cc2ccc(Cl)cc2)c(C)c1NC(=O)CCCn1nc(C)c([N+](=O)[O-])c1C,13,-44,1,-8,i,0,/,
Cc1ccc(NC(=S)N/N=C2\CC(C)(C)Oc3ccc(O)cc32)cc1,9,12,8,17*,i,0.08,/,RBBP9 confirm=11
COc1cccc(CNc2ccc(N3CCCCC3)cc2)c1OC,-15,-46,-7,14*,i,/,/,RBBP9 confirm=17*
COCCNC(=O)C(C(=O)c1ccc(F)cc1)n1cc(C)ccc1=O (stereo not given),-2,-10,9,-10,i,0.16,/,
CCOc1cccc(C2C(C(=O)c3ccc(C)o3)=C(O)C(=O)N2c2nccs2)c1 (stereo not given),-7,/,88*,-14,i,0.93,71*,
COc1ccc([N+](=O)[O-])cc1N(CC(O)CN1CCCC1)S(=O)(=O)c1ccc(C)cc1 (stereo not given),-9,/,8,-7,i,-0.15,/,
Cn1c(=O)c(NCCc2ccccc2)c2c3c(cccc31)C(=O)c1ccccc1-2,-3,-170,39,109*,?,/,/,RBBP9 confirm=144*
COc1cccc(-n2nnc3c(=O)n(Cc4cccc(C)c4)cnc32)c1,-16,/,/,/,/,-0.07,/,
Cc1cccc(-n2nc(C)cc2N)c1,-7,-14,2,-4,i,-0.68,/,
COc1ccc(NC(=S)NNc2ccc(S(=O)(=O)Nc3ccccc3C(=O)O)cc2[N+](=O)[O-])cc1,/,/,/,22*,/,0.18,/,RBBP9 confirm=15*
CCOC(=O)N1CCC(NS(=O)(=O)c2cc(Br)cc3c2N(C(=O)CC)CC3)CC1,0,/,66*,-9,i,0.03,-18,
CCOC(=O)c1[nH]c2cc(OC)c(OC)cc2c1NC(=O)CN1CCN(C)CC1,10,-69,76*,-4,i,-0.75,-2,
O=C(Cn1ncc(Cl)c(Cl)c1=O)c1ccc(Cl)cc1,-36,-8,-11,-2,i,/,/,
COc1ccc(S(=O)(=O)Cc2ccc(C(=O)NCCCN(C)c3ccccc3)o2)cc1,9,/,9,-5,i,-0.4,/,
CCCC(=O)OC(C(=O)Nc1cc(C(F)(F)F)ccc1Cl)c1ccccc1 (stereo not given),8,38,5,-6,i,-1,/,
c1csc(C2Nc3cccc4cccc(c34)N2)c1,6,/,3,30*,i,-0.85,/,RBBP9 confirm=45*
Clc1ccc2nc(N3CCNCC3)nc(-c3ccccc3)c2c1,-32,-173,-10,0,i,-0.53,/,
CCc1nc(Sc2nnnn2-c2ccccc2)c2c3c(sc2n1)CCCC3,-14,32,-1,-7,i,0.33,/,
Cn1c(OCc2cccnc2)nc2c1c(=O)n(Cc1ccc(Br)cc1)c(=O)n2C,8,/,97*,-8,i,-1.1,-4,

# Assay outcomes deposited in PubChem BioAssay by several laboratories.
